ChEMBL document CHEMBL2163344, “Immunomodulatory properties of novel nucleotide oligomerization domain 2 (nod2) agonistic desmuramyldipeptides” (J Med Chem, 2012)
Activity calls are given as the source filed them. No cut-off for these calls is given here.

Tests used:
[1] = biological target: Toll-like receptor 3 (Homo sapiens) (UniProt O15455); assay: Agonist activity at human TLR3 expressed in Ramos blue cells assessed as stimulation of NF-kB/AP-1 activity at 20 uM incubated for 18 hrs using quanti blue assay based SEAP reporter gene assay; format: functional, cell-based
How it was run: (§1)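 Ramos-Blue control cells (TLR3/7/9 and Nod1, no Nod2; stable NF-κB/AP-1-inducible SEAP reporter) at 1 × 10^6 cells/mL, exposed 18 h to 20 μM compound. SEAP in supernatant read with QUANTI-Blue reagent (3 h, 37 °C), absorbance 640 nm; activity compared with untreated cells.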

[2] = biological target: Nucleotide-binding oligomerization domain-containing protein 2 (Homo sapiens) (UniProt Q9HC29); assay: Agonist activity at human Nod2 expressed in HEK293-blue cells assessed as increase in NF-kappaB transcriptional activity at 20 uM incubated for 18 hrs using quanti blue assay based SEAP reporter gene assay; format: functional, cell-based
How it was run: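 HEK-Blue Nod2 cells (HEK293 stably coexpressing human Nod2 and NF-κB-inducible SEAP) at 1 × 10^6 cells/mL, treated 18 h with 20 μM compound. Supernatant SEAP measured with QUANTI-Blue, 3 h at 37 °C, absorbance 640 nm. Duplicates in three independent experiments, compared with untreated cells.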

[3] = Cytotoxicity against human PBMCs assessed as residual metabolic activity at 20 uM after 18 hrs by MTS assay; format: ADME, cell-based, PBMC; details: read-out: Activity
How it was run: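 Ficoll-isolated human PBMC, 1 × 10^6 cells/mL in supplemented RPMI 1640 with 10% FBS, exposed 18 h to 20 μM compound (DMSO ≤0.1% final) in triplicate. Metabolic activity read by MTS (CellTiter 96 AQueous One) and expressed relative to vehicle-treated control.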

PBMC [4] = assay: Immunomodulatory activity in human PBMCs assessed as increase in PMA/ionomycin-induced IL10 release at 20 uM incubated for 18 hrs by multiplexed cytokine assay; format: functional, cell-based
PBMC [5] = assay: Cytotoxicity against human PBMCs assessed as residual metabolic activity at 20 uM in presence of PMA and ionomycin after 18 hrs by MTS assay; format: ADME, cell-based
How it was run: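 Human PBMC (1 × 10^6 cells/mL, triplicate) given 20 μM compound together with PMA 3.33 ng/mL and ionomycin 500 nM for 18 h. MTS metabolic activity compared with the PMA/ionomycin-only control.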

[6] = biological target: T1, Toll-like receptor 9 (Homo sapiens) (UniProt Q9NR96); assay: Agonist activity at human TLR9 expressed in Ramos blue cells assessed as stimulation of NF-kB/AP-1 activity at 20 uM incubated for 18 hrs using quanti blue assay based SEAP reporter gene assay; format: functional, cell-based; how it was run: as §1
T1 sequence (whole entry): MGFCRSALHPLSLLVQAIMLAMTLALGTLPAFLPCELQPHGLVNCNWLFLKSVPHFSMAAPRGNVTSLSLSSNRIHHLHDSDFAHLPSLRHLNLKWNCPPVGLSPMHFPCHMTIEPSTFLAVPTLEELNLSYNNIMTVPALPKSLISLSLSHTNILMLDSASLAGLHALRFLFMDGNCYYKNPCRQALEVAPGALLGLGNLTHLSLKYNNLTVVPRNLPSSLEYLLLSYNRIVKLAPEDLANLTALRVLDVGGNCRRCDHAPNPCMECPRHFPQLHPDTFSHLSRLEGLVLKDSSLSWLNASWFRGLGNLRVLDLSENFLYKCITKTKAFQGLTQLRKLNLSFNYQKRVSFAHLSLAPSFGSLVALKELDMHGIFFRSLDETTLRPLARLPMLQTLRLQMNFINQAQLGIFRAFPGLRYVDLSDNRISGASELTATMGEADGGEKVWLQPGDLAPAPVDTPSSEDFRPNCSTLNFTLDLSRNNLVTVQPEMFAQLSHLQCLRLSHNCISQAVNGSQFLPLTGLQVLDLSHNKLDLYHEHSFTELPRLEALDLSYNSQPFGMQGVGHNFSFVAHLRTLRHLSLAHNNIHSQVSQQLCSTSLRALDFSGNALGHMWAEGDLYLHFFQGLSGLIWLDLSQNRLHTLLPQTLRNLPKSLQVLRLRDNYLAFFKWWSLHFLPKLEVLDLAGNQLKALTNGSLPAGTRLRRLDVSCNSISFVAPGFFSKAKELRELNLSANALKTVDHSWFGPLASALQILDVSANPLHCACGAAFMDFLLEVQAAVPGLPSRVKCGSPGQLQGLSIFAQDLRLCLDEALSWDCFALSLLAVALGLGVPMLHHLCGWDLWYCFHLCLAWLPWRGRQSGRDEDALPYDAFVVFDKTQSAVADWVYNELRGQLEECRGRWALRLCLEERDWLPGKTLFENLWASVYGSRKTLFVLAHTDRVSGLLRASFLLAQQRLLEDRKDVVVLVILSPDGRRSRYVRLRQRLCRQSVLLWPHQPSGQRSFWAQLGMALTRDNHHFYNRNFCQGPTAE

PBMC [7] = assay: Immunomodulatory activity in human PBMCs assessed as increase in PMA/ionomycin-induced IL10 release at 20 uM incubated for 4 to 40 hrs by multiplexed cytokine assay; format: functional, cell-based
How it was run: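 PBMC time course: 20 μM compound with PMA 3.33 ng/mL and ionomycin 500 nM. Supernatants collected at 4, 18 and 40 h and cytokines read by cytometric bead array. Compared with PMA/ionomycin-only control; two independent experiments in duplicate, two donors.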

PBMC [8] = assay: Immunomodulatory activity in human PBMCs assessed as increase in PMA/ionomycin-induced IL8 release at 20 uM incubated for 18 hrs by multiplexed cytokine assay; format: functional, cell-based
PBMC [9] = assay: Immunomodulatory activity in human PBMCs assessed as increase in PMA/ionomycin-induced TNFalpha release incubated for 18 hrs by multiplexed cytokine assay; format: functional, cell-based
How it was run: (§2)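 Ficoll-isolated human PBMC, 1 × 10^6 cells per well, treated with 20 μM compound (DMSO ≤0.1%) plus PMA 3.33 ng/mL and ionomycin 500 nM for 18 h at 37 °C, 5% CO2. Cell-free supernatant cytokines measured by CBA human inflammatory kit on a flow cytometer against recombinant standards. Reported as % of PMA/ionomycin-only release; duplicates, three experiments, three donors.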

PBMC [10] = assay: Immunomodulatory activity in human PBMCs assessed as increase in PMA/ionomycin-induced IL-12p70 release at 20 uM incubated for 18 hrs by multiplexed cytokine assay; format: functional, cell-based; how it was run: as §2
PBMC [11] = assay: Immunomodulatory activity in human PBMCs assessed as increase in PMA/ionomycin-induced IL-12p70 release at 20 uM by multiplexed cytokine assay; format: functional, cell-based; details: TDE = time-dependent effect; how it was run: as §2
PBMC [12] = assay: Immunomodulatory activity in human PBMCs assessed as increase in PMA/ionomycin-induced TNFalpha release at 20 uM incubated for 18 hrs by multiplexed cytokine assay; format: functional, cell-based; how it was run: as §2
PBMC [13] = assay: Immunomodulatory activity in human PBMCs assessed as increase in PMA/ionomycin-induced IL6 release at 20 uM incubated for 18 hrs by multiplexed cytokine assay; format: functional, cell-based; how it was run: as §2
PBMC [14] = assay: Immunomodulatory activity in human PBMCs assessed as increase in PMA/ionomycin-induced TNFalpha release at 20 uM by multiplexed cytokine assay; format: functional, cell-based; details: TDE = time-dependent effect; how it was run: as §2
PBMC [15] = assay: Immunomodulatory activity in human PBMCs assessed as increase in PMA/ionomycin-induced IL-1beta release incubated for 18 hrs by multiplexed cytokine assay; format: functional, cell-based
PBMC [16] = assay: Immunomodulatory activity in human PBMCs assessed as increase in PMA/ionomycin-induced IL6 release incubated for 18 hrs by multiplexed cytokine assay; format: functional, cell-based

Nucleotide-binding oligomerization domain-containing protein 2 (Homo sapiens), sequence (Q9HC29 whole entry, the tested form may be a part): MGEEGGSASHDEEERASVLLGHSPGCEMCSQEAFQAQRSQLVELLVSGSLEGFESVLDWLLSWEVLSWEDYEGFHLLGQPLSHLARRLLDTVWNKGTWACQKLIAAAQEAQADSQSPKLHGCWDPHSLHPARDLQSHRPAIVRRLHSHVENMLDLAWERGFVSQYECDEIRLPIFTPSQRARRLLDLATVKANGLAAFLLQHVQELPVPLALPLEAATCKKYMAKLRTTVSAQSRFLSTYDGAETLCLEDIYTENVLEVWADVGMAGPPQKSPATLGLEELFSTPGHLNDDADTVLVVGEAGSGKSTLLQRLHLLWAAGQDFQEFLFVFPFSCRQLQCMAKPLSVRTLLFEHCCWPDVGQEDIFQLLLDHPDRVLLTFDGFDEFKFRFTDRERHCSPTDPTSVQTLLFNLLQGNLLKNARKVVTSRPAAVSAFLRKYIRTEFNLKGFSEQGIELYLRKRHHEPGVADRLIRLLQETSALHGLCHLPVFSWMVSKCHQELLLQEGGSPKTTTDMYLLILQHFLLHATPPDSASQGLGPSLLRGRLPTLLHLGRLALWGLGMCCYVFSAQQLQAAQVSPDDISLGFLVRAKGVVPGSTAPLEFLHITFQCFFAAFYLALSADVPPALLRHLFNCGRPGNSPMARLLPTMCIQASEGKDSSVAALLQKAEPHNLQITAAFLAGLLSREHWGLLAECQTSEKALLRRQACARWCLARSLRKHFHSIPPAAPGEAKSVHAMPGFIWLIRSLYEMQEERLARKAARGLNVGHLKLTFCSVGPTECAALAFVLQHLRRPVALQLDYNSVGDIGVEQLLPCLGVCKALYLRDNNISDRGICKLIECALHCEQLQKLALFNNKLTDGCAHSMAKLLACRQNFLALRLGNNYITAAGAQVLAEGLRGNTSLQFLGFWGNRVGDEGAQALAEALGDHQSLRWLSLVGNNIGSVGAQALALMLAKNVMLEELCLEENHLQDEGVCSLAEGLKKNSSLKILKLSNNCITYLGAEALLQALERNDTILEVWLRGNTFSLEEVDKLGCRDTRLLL
Toll-like receptor 3 (Homo sapiens), sequence (O15455 whole entry): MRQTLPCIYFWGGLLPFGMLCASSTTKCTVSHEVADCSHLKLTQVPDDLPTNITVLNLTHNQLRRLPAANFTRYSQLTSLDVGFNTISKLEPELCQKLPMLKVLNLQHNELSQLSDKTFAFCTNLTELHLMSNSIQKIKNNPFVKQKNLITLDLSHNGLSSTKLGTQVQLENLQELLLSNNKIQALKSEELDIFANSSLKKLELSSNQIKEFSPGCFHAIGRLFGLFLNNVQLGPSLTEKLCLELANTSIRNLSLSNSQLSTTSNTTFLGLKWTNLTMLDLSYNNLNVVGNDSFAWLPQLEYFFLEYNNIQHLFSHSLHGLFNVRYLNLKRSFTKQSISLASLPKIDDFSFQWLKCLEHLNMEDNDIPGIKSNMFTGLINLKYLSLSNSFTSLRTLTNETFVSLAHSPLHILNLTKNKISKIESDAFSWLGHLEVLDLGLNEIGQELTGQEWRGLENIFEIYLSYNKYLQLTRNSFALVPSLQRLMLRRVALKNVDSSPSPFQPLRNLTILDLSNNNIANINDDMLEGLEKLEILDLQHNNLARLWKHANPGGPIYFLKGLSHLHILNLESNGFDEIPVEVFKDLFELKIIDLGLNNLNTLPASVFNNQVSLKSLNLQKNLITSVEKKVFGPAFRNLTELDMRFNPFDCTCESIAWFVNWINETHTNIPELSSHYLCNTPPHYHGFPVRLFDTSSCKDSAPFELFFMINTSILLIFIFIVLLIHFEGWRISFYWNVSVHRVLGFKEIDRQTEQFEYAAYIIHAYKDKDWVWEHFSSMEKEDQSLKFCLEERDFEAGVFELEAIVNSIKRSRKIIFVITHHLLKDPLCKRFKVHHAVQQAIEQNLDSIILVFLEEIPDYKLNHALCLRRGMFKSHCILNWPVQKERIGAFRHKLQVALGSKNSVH

Row | Activity [1] | Activity [2] | Activity [6] | Structure (SMILES) | viability at 18 h, 20 µM [3] [%] | Activity (PBMC [4]) | Activity (PBMC [5]) | Activity (PBMC [7]) | Activity (PBMC [8]) | Activity (PBMC [9]) | Activity (PBMC [10]) | Activity (PBMC [11]) | Activity (PBMC [12]) | Activity (PBMC [13]) | Activity (PBMC [14]) | Activity (PBMC [15]) | Activity (PBMC [16])
1 | inactive |  | inactive | CCOC(=O)CC[C@@H](NC(=O)[C@H](C)NC(=O)COCCN1C(=O)c2ccccc2S1(=O)=O)C(=O)OCC | ≥ 90 | inactive | Non-toxic |  | inactive |  | inactive |  | inactive | inactive |  |  | 
2 | inactive | inactive | inactive | CCOC(=O)CC[C@@H](NC(=O)[C@H](C)NC(=O)COCCN1C(=O)c2ccccc2S1(=O)=O)C(N)=O | ≥ 90 | inactive | Non-toxic |  | inactive |  | inactive |  | inactive | inactive |  |  | 
3 | inactive | Active | inactive | CCOC(=O)CC[C@@H](NC(=O)[C@H](C)NC(=O)C1=C2c3ccccc3S(=O)(=O)N2CCC1)C(=O)OCC | ≥ 90 | inactive | Non-toxic |  | inactive |  | Active |  |  | Active |  |  | 
4 | inactive |  | inactive | CCOC(=O)CC[C@@H](NC(=O)[C@H](C)NC(=O)CCCCN1C(=O)c2ccccc2S1(=O)=O)C(=O)OCC | ≥ 90 | inactive | Non-toxic |  | inactive |  | inactive |  | inactive | inactive |  |  | 

Continued, molecule first:

Row | Structure (SMILES) | Activity [1] | Activity [2] | Activity [6] | viability at 18 h, 20 µM [3] [%] | Activity (PBMC [4]) | Activity (PBMC [5]) | Activity (PBMC [7]) | Activity (PBMC [8]) | Activity (PBMC [9]) | Activity (PBMC [10]) | Activity (PBMC [11]) | Activity (PBMC [12]) | Activity (PBMC [13]) | Activity (PBMC [14]) | Activity (PBMC [15]) | Activity (PBMC [16])
5 | CCOC(=O)CC[C@@H](NC(=O)[C@H](C)NC(=O)CNC(=O)c1cc2ccccc2[nH]1)C(=O)OCC | inactive | Active | inactive | ≥ 90 | inactive | Non-toxic | inactive | inactive | Dose-dependent effect | Active | tde | Active | Active | tde | Dose-dependent effect | Dose-dependent effect
6 | CCCCOC(=O)[C@@H](CCC(N)=O)NC(=O)[C@H](C)NC(=O)[C@@H](C)O[C@H]1[C@H](O)[C@@H](CO)OC(O)[C@@H]1NC(C)=O (stereo partly drawn) [MURABUTIDE] | inactive | Active | inactive | ≥ 90 | inactive | Non-toxic | inactive | inactive | Dose-dependent effect | Active | tde | Active |  | tde | Dose-dependent effect | Dose-dependent effect
7 | CCOC(=O)CC[C@@H](NC(=O)[C@H](C)NC(=O)CCCCN1C(=O)c2ccccc2S1(=O)=O)C(N)=O | inactive | inactive | inactive | ≥ 90 | inactive | Non-toxic |  | inactive |  | inactive |  | inactive | inactive |  |  | 
8 | CCOC(=O)CC[C@@H](NC(=O)[C@H](C)NC(=O)CNC(=O)c1cc2ccccc2[nH]1)C(N)=O | inactive | inactive | inactive | ≥ 90 | inactive | Non-toxic |  | inactive |  | inactive |  | inactive | inactive |  |  | 
